Shown is part of a subset that was picked to be rich in hits.
Phagocyt inh = inhibitors of macrophage phagocytosis, primary screen, imaging, J774A.1 cells, IgG beads; J774A.1 macrophage IgG-bead phagocytosis; inhibition, % at 5 µM; hit rate 0.07% among 110,000; AID 1029, 2008;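 active means inhibition above the mean of the plate negative controls plus 5 SD, cut at about 13% in these data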;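 further: phagocytic index as fraction of beads internalized from green versus red external bead signal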
H69AR inhibit = proliferation blockers of H69AR lung cancer cells, primary screen, cell-based, human, 86K library. H69AR lung tumor viability, ATP luminescence, 72 h; hits give low values. viability, % at 10 µM. hit rate 6% among 85,000. AID 598, 2007;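 active means viability at or below 40%; inactive means viability above 40%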;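 further: multidrug resistant small cell line overexpressing MRP-1 efflux transporter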
HUVEC inhibit = inhibitors of HUVEC proliferation, primary screen, cell-based, 384-well; hit rate 1.1% among 86,000; AID 648, 2007; CellTiter-Glo luminescence, 72 h; hits give low values; viability, % at 10 µM (by protocol);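 active means viability at or below 30%; inactive means viability above 30%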
bCat KO growth = primary screen for growth suppressors in beta-catenin knockout HCT116 cells (colon tumor, human). viability, % at 10 µM. hit rate 1.5% among 140,000. HCT116 beta-catenin knockout viability, CellTiter-Glo, 60 h; hits give low values;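 active means viability at or under a set limit, the compound median less 4 SD, cut at about 6% in these data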
PTEN del growth = growth suppression of PTEN-null HCT116, primary screen, cell-based, CellTiter-Glo. HCT116 PTEN-null viability, 60 h; hits give low values. viability, % at 10 µM. hit rate 1.2% among 140,000. AID 827, 2007;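 active means viability at or below a set limit, 4 SD under the median of all tested compounds, cut at about 3.7% in these data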;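 further: PTEN knockout HCT116 line with beta catenin targeted HCT116 as companion control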
Lung fibro prol = antiproliferative effect on LL 47 fibroblasts – human, LL 47 cells, CellTiter-Glo luminescence, primary screen; viability, % at 10 µM; LL 47 human lung fibroblast viability, ATP luminescence; hits give low values; hit rate 1.1% among 85,000;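 active means viability at or below 50% in the single dose screen; inactive means viability above 50%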;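 further: compound exposure lasted 72 h before the ATP readout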
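material = human LL 47 lung fibroblast cells | dosing = compounds added from tenfold dosing solution, 0.1% DMSO final | timing = overnight cell rest, 72 h compound treatment at 37 °C | measured by = CellTiter-Glo luminescence measuring cellular ATP | evaluation = % viability versus median cells-only luminescence | control set = cell-only wells, no compound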
Numbers stand for hits; - = inactive; . = not tested or not shown.

SMILES | Phagocyt inh | H69AR inhibit | HUVEC inhibit | bCat KO growth | PTEN del growth | Lung fibro prol
Cc1ccc(Cl)cc1NC(=O)CC(O)(C(F)(F)F)C(F)(F)F | - | 4.5 | - | - | - | -
CCOC(=O)N1CCN(S(=O)(=O)c2ccc(C(=O)NNc3nc4c(C)cccc4s3)cc2)CC1 | . | . | . | - | - | .
Cc1cccc(NC(=S)NNC(=O)c2ccco2)c1 | - | . | . | - | - | .
Clc1ccc(CNCCC2=CCCCC2)cc1 | - | . | . | - | - | .
CCN(c1ccccc1)S(=O)(=O)c1cnc[nH]1 | - | - | - | - | - | -
CCCCCCCCC(=O)N/N=C/c1ccccn1 | - | . | . | - | - | .
COc1cc(NC(=O)c2cc(-c3cccc(O)c3)on2)cc(OC)c1OC | - | 28.0 | - | - | - | -
O=c1[nH]c2ccccc2n1CCCN1CCN(C(c2ccccc2)c2ccccc2)CC1 | . | 27 | - | 5.6 | - | -
COc1ccccc1C(=O)Nc1c(C)n(C)n(-c2ccccc2)c1=O | - | - | - | - | - | -
Cc1cc(NC(=O)CSc2nc3cc4c(cc3c(=O)n2CCc2ccccc2)OCO4)no1 | - | 10 | 16 | - | - | -
Cc1cc2ncn(C(=O)c3ccc4c(c3)OCO4)c2cc1C | - | - | - | - | - | -
COC(=O)Cc1[nH]n(-c2nc3ccccc3s2)c(=O)c1C(C)=O | - | - | - | - | - | -
COc1cccc(Nc2nc(-c3ccc4c(c3)OCCO4)cs2)c1 | - | 37 | - | - | - | -
COCC(=O)n1nc(-c2ccc(Cl)cc2)nc1NCc1ccc(F)cc1 | - | 32.7 | - | - | - | -
O=C(CSc1ccc(C(F)(F)F)cc1[N+](=O)[O-])Nc1ccc2ccccc2c1 | - | . | . | - | - | .
[O-][n+]1onc2c3cc(-c4ccccc4)nnc3ccc21 | - | 17.1 | - | - | - | -
COc1ccccc1N1CCN(c2ccc(-c3ccccc3)nn2)CC1 | - | 19.4 | - | - | - | 49.9
C/C(=N/NC(=O)c1cc2ccccc2cc1O)C1C(=O)c2ccccc2C1=O | - | 36 | - | - | - | -
COc1ccc2cc(CN(CC3COCCO3)S(=O)(=O)c3c(C)cc(C)cc3C)c(=O)[nH]c2c1 (centres undefined) | - | . | . | - | - | .
CCCCc1nc2ccccc2c(=O)n1NC(=O)c1c(O)c2cccc3c2n(c1=O)CCC3 | - | - | - | . | . | -
CC(C)(C)c1ccc(Cn2nnc3c(=O)[nH]c(C4CCCN(C(=O)Cc5cccs5)C4)nc32)cc1 (centres undefined) | . | 17 | - | - | - | -
O=C1CC(c2ccco2)CC2=C1C1c3ccccc3C(=O)N1c1ccccc1N2 (centres undefined) | - | - | - | - | - | -
CC(C)Cn1cc(C(=O)N2CCN(c3ccccn3)CC2)c2c3ccccc3n(C)c2c1=O | - | 38 | - | - | - | -
Cc1nc2sccn2c(=O)c1CCN1CCC(=C(c2ccc(F)cc2)c2ccc(F)cc2)CC1 | . | - | 32 | - | - | -
NC(=O)CSc1nnc(COc2ccccc2)n1C1CCCCC1 | - | - | - | . | . | -
SMILES | Phagocyt inh | H69AR inhibit | HUVEC inhibit | bCat KO growth | PTEN del growth | Lung fibro prol
Clc1ccc(Nc2nc3ccccc3n3nnnc23)cc1 | - | - | - | - | - | -
COc1ccccc1NC(=O)CN1CCN(CC(=O)Nc2ccc(Cl)c(C(F)(F)F)c2)CC1 | . | 27 | - | - | - | -
Cc1cccc2nc(CSc3nnc4ccccn34)cn12 | - | - | - | - | - | -
COc1cc2c(O)c3c(c(-c4ccc5c(c4)OCO5)c2cc1OC)C(=O)OC3 | . | 3.6 | 2.6 | 2.5 | 2.6 | 11.4
CCCCCCc1nc2ccccc2c(=O)n1NC(=O)c1c(O)c2cccc3c2n(c1=O)CCC3 | - | 24.8 | - | - | - | -
Cc1cc(C)c2c(n1)nn1c(N3CCN(c4ccccc4C)CC3)cc(C)nc21 | . | 37 | - | . | . | -
C=CCN1C(=O)C(C)(C)N(C(C)=O)c2ccccc21 | - | . | . | - | - | .
CC(=O)Oc1cc2c(C(=O)NCCCN3CCOCC3)c(C)oc2c2ccccc12 | - | - | 4.5 | 0.9 | 1.4 | 4.3
Cc1cc(NC(=O)CSc2nc3ccccc3c(=O)n2-c2ccccc2)no1 | - | . | . | - | - | .
Cc1cccc(C)c1NC(=O)CSCC(=O)c1ccc(O)c(O)c1 | - | 18 | - | - | - | -
